According to ChEMBL document CHEMBL4138058, “Design and synthesis of novel selective estrogen receptor degradation inducers based on the diphenylheptane skeleton” (Medchemcomm, 2017):

What was measured:
Assay type in all cases: cell-based
[1] = target: T1, Aryl hydrocarbon receptor (Homo sapiens, UniProt P35869); experiment: Downregulation of AhR expression in human MCF7 cells at 3 uM after 6 hrs in presence of proteasome inhibitor MG132 by Western blot method relative to lamin B; conditions: mcf7, 6 h
T1 sequence (P35869 whole entry): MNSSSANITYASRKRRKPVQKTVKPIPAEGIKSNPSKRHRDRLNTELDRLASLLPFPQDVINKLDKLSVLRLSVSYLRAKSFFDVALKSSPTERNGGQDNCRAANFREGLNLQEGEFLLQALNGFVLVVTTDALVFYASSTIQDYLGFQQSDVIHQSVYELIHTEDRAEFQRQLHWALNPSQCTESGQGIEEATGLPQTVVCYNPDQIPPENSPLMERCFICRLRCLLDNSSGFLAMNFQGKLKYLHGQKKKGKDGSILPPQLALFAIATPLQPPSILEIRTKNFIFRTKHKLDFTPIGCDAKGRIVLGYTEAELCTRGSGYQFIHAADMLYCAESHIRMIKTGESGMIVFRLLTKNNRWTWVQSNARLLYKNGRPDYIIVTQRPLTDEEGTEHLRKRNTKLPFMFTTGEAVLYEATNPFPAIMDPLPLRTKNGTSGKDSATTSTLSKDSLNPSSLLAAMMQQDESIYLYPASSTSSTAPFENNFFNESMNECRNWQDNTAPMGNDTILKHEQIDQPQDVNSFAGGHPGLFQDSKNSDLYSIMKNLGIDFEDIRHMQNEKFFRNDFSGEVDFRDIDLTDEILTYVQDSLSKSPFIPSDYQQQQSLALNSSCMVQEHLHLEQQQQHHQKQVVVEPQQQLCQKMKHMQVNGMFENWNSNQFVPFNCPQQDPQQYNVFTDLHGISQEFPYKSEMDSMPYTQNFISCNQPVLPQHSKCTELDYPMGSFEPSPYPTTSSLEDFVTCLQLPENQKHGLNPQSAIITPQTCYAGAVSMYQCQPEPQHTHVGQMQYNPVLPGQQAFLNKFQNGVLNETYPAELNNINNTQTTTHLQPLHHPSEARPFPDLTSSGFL
Outline: (§1)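 MCF-7 cells kept in DMEM with 10% FBS, kanamycin and 10 μg/mL insulin, then exposed to compounds for 6 h. Lysates made in SDS buffer (0.1 M Tris-HCl pH 8.0, 10% glycerol, 1% SDS), boiled, BCA-normalized and run on SDS-PAGE. Blots probed with anti-ERα, AR, AhR or VDR and β-actin or lamin B. Chemiluminescence quantified as target/loading-protein ratio; means ± S.E., n=3.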

[2] = target: T2, Vitamin D3 receptor (Homo sapiens) (UniProt P11473); experiment: Downregulation of VDR expression in human MCF7 cells at 10 uM after 6 hrs by Western blot method relative to lamin B; outline: as §1
T2 sequence (whole entry): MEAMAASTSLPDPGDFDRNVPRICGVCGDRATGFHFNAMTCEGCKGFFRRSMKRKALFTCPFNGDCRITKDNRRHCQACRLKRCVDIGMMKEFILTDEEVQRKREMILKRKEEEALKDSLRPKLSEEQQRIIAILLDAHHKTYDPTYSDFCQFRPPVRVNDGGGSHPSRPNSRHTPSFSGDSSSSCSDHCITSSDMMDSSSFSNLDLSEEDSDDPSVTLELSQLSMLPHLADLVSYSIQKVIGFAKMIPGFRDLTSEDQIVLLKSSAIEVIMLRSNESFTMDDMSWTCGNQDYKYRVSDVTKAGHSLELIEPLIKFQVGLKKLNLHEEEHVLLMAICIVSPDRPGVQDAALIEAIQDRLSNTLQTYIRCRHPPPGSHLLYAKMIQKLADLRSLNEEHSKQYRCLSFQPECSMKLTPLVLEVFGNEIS

[3] = target: T2, Vitamin D3 receptor (Homo sapiens); experiment: Downregulation of VDR expression in human MCF7 cells at 3 uM after 6 hrs by Western blot method relative to lamin B; outline: as §1
[4] = target: T3, Estrogen receptor (Homo sapiens) (UniProt P03372); experiment: Downregulation of ERalpha expression in human MCF7 cells at 3 uM after 6 hrs in presence of proteasome inhibitor MG132 by Western blot method relative to lamin B; outline: as §1
T3 sequence (whole entry): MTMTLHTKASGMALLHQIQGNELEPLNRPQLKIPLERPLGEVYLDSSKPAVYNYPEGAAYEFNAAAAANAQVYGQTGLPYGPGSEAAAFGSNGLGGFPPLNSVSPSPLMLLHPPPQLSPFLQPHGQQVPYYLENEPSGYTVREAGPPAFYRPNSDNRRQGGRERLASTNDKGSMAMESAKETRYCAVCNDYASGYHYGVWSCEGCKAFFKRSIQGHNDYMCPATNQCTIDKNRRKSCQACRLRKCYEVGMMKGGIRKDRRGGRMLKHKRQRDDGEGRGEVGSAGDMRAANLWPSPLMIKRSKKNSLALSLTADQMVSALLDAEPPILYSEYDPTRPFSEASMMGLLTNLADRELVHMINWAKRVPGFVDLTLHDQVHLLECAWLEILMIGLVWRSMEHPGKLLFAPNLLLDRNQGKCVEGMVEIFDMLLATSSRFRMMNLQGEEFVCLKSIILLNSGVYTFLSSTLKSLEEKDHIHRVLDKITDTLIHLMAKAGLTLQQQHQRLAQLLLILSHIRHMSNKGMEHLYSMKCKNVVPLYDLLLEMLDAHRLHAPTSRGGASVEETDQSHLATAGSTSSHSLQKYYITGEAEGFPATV

Activity [1]: 99%
Activity [2]: 80%
Activity [3]: 99%
Activity [4]: 101%
SMILES: CCCCCCCCCCNCCOc1ccc(C(CCC)(CCC)c2ccc(O)c(C)c2)cc1C
